Experimental data taken from ChEMBL document CHEMBL1158487, “Small molecule chloropyramine hydrochloride (C4) targets the binding site of focal adhesion kinase and vascular endothelial growth factor receptor 3 and suppresses breast cancer growth in vivo” (J Med Chem, 2009).
Activity calls are given as the source filed them. The rule behind the calls is not given here.

Key:
[1] = test system: SAOS-2; assay: Cytotoxicity against human Saos2 cells after 72 hrs by MTS assay; assay type: functional, cell-based; conditions: SAOS-2, 72 h
Method in brief: (§1)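 MTS viability assay, read as mitochondrial dehydrogenase activity of metabolically active cells. Cells were seeded at 5.0 × 10^3 per well and attached overnight. Fresh medium with or without compound was added, followed by 72 h exposure at increasing concentrations. Error shown as ±SEM.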

[2] = test system: BT-474; assay: Induction of apoptosis in human BT474 cells at 10 uM by TUNEL assay; assay type: functional
[3] = test system: BT-474; assay: Cytotoxicity against human BT474 cells after 72 hrs by MTS assay; assay type: functional, cell-based; conditions: BT-474, 72 h; method in brief: as §1
[4] = test system: MDA-MB-231; assay: Cytotoxicity against human MDA-MB-231 cells after 72 hrs by MTS assay; assay type: functional, cell-based; conditions: MDA-MB-231, 72 h; method in brief: as §1
[5] = test system: MIA PaCa-2; assay: Cytotoxicity against human MIAPaCa2 cells after 72 hrs by MTS assay; assay type: functional, cell-based; conditions: MIA PaCa-2, 72 h; method in brief: as §1
[6] = target: Vascular endothelial growth factor receptor 3 (Homo sapiens) (UniProt P35916); assay: Inhibition of VEGFR3 phosphorylation in human MCF7 cells expressing VEGFR3 assessed as partial dephosphorylation at Tyr1063/1068 activation loop after 24 hrs by Western blotting; assay type: cell-based
Sequence of Vascular endothelial growth factor receptor 3 (Homo sapiens) (P35916 whole entry): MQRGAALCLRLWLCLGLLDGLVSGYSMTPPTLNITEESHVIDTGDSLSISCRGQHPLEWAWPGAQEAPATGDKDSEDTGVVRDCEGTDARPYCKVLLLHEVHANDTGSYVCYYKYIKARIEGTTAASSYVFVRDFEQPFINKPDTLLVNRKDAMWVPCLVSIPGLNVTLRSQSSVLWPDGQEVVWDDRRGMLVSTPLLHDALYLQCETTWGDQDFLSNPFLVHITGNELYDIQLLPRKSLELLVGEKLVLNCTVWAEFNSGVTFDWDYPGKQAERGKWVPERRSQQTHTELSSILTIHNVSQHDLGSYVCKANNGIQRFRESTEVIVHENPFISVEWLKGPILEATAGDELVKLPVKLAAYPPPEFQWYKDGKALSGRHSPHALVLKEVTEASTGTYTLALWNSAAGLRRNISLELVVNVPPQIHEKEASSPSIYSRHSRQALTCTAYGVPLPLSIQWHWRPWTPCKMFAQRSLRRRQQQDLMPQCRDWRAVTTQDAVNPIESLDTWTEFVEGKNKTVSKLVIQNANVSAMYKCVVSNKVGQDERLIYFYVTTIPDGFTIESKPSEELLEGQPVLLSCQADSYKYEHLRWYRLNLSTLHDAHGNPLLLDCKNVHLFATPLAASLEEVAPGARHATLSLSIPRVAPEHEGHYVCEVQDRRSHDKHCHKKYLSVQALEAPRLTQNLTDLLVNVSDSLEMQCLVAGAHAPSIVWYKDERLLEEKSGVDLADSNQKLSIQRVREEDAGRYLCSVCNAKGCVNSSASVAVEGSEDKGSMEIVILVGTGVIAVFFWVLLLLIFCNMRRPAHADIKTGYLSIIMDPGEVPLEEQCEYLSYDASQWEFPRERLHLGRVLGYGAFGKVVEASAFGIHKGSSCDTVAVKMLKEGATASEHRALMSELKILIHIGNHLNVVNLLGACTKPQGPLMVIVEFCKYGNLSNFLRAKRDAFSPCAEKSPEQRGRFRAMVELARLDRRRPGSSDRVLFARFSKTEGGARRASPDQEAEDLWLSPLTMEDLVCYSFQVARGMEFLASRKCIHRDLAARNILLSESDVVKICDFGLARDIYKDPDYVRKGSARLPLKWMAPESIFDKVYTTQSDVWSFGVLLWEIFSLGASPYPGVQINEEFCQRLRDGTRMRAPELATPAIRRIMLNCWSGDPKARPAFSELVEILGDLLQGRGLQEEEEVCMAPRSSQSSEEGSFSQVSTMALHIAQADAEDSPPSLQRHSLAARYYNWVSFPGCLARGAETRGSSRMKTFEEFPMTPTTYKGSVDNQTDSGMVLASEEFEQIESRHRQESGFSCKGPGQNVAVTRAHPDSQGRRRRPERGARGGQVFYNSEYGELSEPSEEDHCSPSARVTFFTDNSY

[7] = target: Vascular endothelial growth factor receptor 3 (Homo sapiens) (UniProt P35916); assay: Inhibition of VEGFR3 phosphorylation in human BT474 cells assessed as partial dephosphorylation at Tyr1063/1068 activation loop after 24 hrs by Western blotting; assay type: cell-based; conditions: BT-474
Method in brief: (§2)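 BT474 cells were exposed for 24 h to increasing doses (1 and 10 µM). Western blots of lysates were probed with a phospho-specific VEGFR-3 antibody for Tyr1063/1068 in the kinase activation loop.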

[8] = target: Vascular endothelial growth factor receptor 3 (Homo sapiens) (UniProt P35916); assay: Inhibition of VEGFR3 phosphorylation in human BT474 cells assessed as complete dephosphorylation at Tyr1063/1068 activation loop at 10 uM by Western blotting; assay type: cell-based; conditions: BT-474; method in brief: as §2
[9] = test system: MCF7; assay: Cytotoxicity against human MCF7 cells expressing VEGFR3 assessed as cell viability at 1 uM after 48 hrs by MTS assay; assay type: functional, cell-based
Method in brief: (§3)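 Viability measured by MTS after 48 h exposure. Cells were seeded at 5.0 × 10^3 per well and attached overnight before compound-containing medium was added. BT474 is a […] subclone grown in RPMI-1640 with 10% FBS and 250 µg/ml insulin. MCF7 stable clones carried either empty pcDNA3 or VEGFR-3. Mean ± SEM, ≥3 experiments, two-tailed t test.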

[10] = target: Vascular endothelial growth factor receptor 3 (Homo sapiens) (UniProt P35916); assay: Inhibition of VEGFR3 phosphorylation in human MCF7 cells expressing VEGFR3 assessed as partial dephosphorylation at Tyr1063/1068 activation loop at 1 to 10 uM by Western blotting; assay type: cell-based; conditions: TDE = time-dependent effect
[11] = test system: T47D; assay: Cytotoxicity against human T47D cells after 72 hrs by MTS assay; assay type: functional, cell-based; method in brief: as §1
[12] = test system: BT-474; assay: Antitumor activity against human BT474 cells xenografted in nude-foxn1nu mouse assessed as reduction in tumor growth at 10 mg/kg, ip qd administered day after injection of cells after 14 days relative to control; assay type: functional; set-up: scale not given: the % may be the effect or the level left; conditions: route intraperitoneal
Method in brief: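 Female 5–6-week hsd:athymic nude-foxn1nu mice (5 per group) received 2–5 × 10^6 BT474 cells per 200 µl subcutaneously in the right flank. Dosing at 10 mg/kg ip once daily began the next day. Tumours were measured thrice weekly, with volume = length × width² × 0.5. The study ended at 14 days against a vehicle group.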

[13] = test system: MCF7; assay: Antitumor activity against human MCF7 cells expressing VEGFR3 xenografted in nude-foxn1nu mouse assessed as reduction in tumor growth at 30 mg/kg after 21 days relative to control; assay type: functional, organism-based; set-up: dose 30 mg/kg
[14] = test system: BT-474; assay: Antiproliferative activity against human BT474 cells after 48 hrs by BrdU incorporation assay; assay type: functional, cell-based
Method in brief: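 Cells plated at 2.5 × 10^3 per well and allowed to attach overnight. Fresh growth medium with or without compound was added along with BrdU labelling reagent, and cells were incubated for the set time. BrdU incorporation was then read with a kit per the manufacturer. Data are mean ± SEM of three or more independent experiments, compared by two-tailed Student's t test.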

[15] = test system: PANC-1; assay: Cytotoxicity against human PANC1 cells after 72 hrs by MTS assay; assay type: functional, cell-based; conditions: PANC-1, 72 h; method in brief: as §1
[16] = target: Focal adhesion kinase 1 (Homo sapiens) (UniProt Q05397); assay: Inhibition of FAK phosphorylation in human BT474 cells assessed as partial dephosphorylation at 1 uM after 24 hrs by Western blotting; assay type: cell-based; conditions: BT-474
Sequence of Focal adhesion kinase 1 (Homo sapiens) (Q05397 2-1052 limits assumed): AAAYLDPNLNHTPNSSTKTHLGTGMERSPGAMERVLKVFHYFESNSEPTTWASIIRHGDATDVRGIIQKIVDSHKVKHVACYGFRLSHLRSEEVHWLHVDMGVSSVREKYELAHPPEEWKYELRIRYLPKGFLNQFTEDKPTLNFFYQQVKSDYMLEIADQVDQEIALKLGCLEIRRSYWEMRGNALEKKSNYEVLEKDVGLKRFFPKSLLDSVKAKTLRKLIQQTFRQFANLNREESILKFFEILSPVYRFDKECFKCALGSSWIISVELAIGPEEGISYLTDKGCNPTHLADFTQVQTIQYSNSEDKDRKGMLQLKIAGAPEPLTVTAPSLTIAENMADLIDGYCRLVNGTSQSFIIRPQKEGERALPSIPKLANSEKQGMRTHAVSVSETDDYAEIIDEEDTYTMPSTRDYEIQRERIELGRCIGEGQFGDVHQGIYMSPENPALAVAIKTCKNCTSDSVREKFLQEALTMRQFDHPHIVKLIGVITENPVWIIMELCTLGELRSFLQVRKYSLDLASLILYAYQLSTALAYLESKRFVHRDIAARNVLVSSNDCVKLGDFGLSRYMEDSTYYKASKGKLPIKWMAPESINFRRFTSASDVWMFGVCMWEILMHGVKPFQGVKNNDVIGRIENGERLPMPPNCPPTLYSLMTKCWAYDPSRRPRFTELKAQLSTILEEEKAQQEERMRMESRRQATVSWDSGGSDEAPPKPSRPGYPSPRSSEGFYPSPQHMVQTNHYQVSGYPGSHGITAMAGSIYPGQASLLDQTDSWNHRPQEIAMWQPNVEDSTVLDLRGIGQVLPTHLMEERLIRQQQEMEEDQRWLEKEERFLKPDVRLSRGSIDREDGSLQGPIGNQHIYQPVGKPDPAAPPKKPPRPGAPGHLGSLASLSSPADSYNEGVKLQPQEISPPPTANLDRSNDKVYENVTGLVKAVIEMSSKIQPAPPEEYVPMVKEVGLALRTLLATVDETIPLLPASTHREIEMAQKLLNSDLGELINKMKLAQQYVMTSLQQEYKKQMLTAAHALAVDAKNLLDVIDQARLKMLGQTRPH

[17] = target: Vascular endothelial growth factor receptor 3 (Homo sapiens) (UniProt P35916); assay: Inhibition of VEGFR3 phosphorylation in human BT474 cells assessed as complete dephosphorylation at Tyr1063/1068 activation loop after 24 hrs by Western blotting; assay type: cell-based; conditions: BT-474; method in brief: as §2
[18] = Cytotoxicity against human MCF10A cells assessed as cell viability at 0.1 to 10 uM by MTS assay; assay type: cell-based; conditions: mcf-10a
Method in brief: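 MTS cell survival assay. Cells were plated at 5.0 × 10^3 per well and allowed to attach overnight, then given fresh medium with or without compound for the designated time. Absorbance was read per the kit protocol. Mean ± SEM of three or more independent experiments.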

[19] = test system: MCF7; assay: Cytotoxicity against human MCF7 cells assessed as cell viability at 10 uM after 48 hrs by MTS assay; assay type: functional; method in brief: as §3
[20] = target: Focal adhesion kinase 1 (Homo sapiens) (UniProt Q05397); assay: Inhibition of FAK phosphorylation in human MCF7 cells expressing VEGFR3 cells assessed as decrease in total phosphorylation at 10 uM after 24 hrs by immunoprecipitation technique; assay type: cell-based
Method in brief: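 MCF7-VEGFR-3 and BT474 cells were treated for 24 h at 10 µM or 1 µM. FAK was immunoprecipitated and blotted with anti-phosphotyrosine antibody 4G10 to assess total FAK tyrosine phosphorylation.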

[21] = target: Vascular endothelial growth factor receptor 3 (Homo sapiens) (UniProt P35916); assay: Inhibition of VEGFR3 phosphorylation in human BT474 cells assessed as partial dephosphorylation at Tyr1063/1068 activation loop at 1 uM after 24 hrs by Western blotting; assay type: cell-based; conditions: BT-474
[22] = test system: BT-474; assay: Decrease in colocalization of FAK-paxillin complex in human BT474 cells at 10 uM after 24 hrs by confocal microscopy; assay type: functional; set-up: scale not given: the % may be the effect or the level left
Method in brief: (§4)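 Cells were treated for 24 h with DMSO or 10 µM compound, then dual-immunostained for FAK (Alexa Fluor 488) together with VEGFR-3 or paxillin (Alexa Fluor 546). Confocal microscopy with scatter-plot analysis gave the percentage of colocalized molecules.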

[23] = test system: BT-474; assay: Cytotoxicity against human BT474 cells assessed as reduction in viability at 1 uM after 48 hrs by MTS assay; assay type: functional; method in brief: as §3
[24] = test system: HT-29; assay: Cytotoxicity against human HT-29 cells after 72 hrs by MTS assay; assay type: functional, cell-based; conditions: HT-29, 72 h; method in brief: as §1
[25] = test system: MCF7; assay: Induction of apoptosis in human MCF7 cells expressing VEGFR3 at 10 uM after 48 hrs by TUNEL assay; assay type: functional
[26] = test system: BT-474; assay: Decrease in colocalization of FAK-VEGFR3 complex in human BT474 cells at 10 uM after 24 hrs by confocal microscopy; assay type: functional; set-up: scale not given: the % may be the effect or the level left; method in brief: as §4
[27] = target: Focal adhesion kinase 1/vascular endothelial growth factor receptor 3 (Homo sapiens) (UniProt P35916+Q05397); assay: Disruption of FAK-VEGFR3 binding in human BT474 cells at 10 uM after 24 hrs by immunoprecipitation technique; assay type: cell-based; conditions: BT-474
Sequence of Focal adhesion kinase 1/vascular endothelial growth factor receptor 3 (Homo sapiens) (P35916 whole entry, looked up): as the sequence (P35916 whole entry) above
Sequence of Focal adhesion kinase 1/vascular endothelial growth factor receptor 3 (Homo sapiens) (Q05397 whole entry, looked up): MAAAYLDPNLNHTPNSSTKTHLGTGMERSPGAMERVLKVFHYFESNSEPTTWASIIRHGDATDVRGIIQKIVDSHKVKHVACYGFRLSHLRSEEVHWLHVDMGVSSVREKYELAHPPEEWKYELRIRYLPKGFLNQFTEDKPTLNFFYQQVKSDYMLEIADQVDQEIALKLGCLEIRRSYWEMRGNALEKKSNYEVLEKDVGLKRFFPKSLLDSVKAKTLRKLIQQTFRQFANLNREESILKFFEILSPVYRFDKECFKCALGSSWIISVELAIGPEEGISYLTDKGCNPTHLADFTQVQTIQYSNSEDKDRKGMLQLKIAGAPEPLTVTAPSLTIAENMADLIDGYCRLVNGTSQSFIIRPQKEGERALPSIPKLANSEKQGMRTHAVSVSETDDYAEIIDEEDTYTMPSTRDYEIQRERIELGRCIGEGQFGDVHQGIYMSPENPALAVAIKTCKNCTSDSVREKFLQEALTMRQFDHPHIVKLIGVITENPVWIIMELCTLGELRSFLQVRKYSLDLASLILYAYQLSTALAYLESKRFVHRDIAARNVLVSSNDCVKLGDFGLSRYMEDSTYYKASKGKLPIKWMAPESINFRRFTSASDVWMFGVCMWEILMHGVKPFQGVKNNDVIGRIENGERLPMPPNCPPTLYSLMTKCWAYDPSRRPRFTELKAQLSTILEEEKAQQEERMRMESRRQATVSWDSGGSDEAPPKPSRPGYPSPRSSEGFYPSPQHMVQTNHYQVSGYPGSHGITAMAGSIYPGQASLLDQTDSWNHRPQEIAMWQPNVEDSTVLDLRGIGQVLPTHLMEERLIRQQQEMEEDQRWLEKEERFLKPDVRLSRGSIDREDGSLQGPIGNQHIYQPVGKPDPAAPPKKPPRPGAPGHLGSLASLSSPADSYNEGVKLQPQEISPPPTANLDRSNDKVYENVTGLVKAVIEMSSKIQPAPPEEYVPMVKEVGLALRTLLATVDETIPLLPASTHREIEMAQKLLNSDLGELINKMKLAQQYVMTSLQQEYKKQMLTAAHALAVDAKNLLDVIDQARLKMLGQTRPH
Method in brief: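 BT474 cells were treated for 24 h with increasing concentrations and then lysed. Lysates were immunoprecipitated with anti-VEGFR-3 antibody, and co-precipitated FAK was detected by western blot.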

[28] = test system: MCF7; assay: Cytotoxicity against human MCF7 cells expressing VEGFR3 assessed as cell viability after 48 hrs by MTS assay; assay type: functional, cell-based; method in brief: as §3

CN(C)CCN(Cc1ccc(Cl)cc1)c1ccccn1.Cl [CHLORPYRAMIN HYDROCHLORIDE]
IC50 [1]: 1 µM
Activity [2]: 60%
IC50 [3]: 1 µM
IC50 [4]: 1 µM
IC50 [5]: 1 µM
Activity [6]: Dose-dependent effect
Activity [7]: Dose-dependent effect
Activity [8]: Active
Activity [9]: Active
Activity [10]: tde
IC50 [11]: 1 µM
Activity [12]: 20%
Activity [13]: inactive
Activity [14]: Dose-dependent effect
IC50 [15]: 1 µM
Activity [16]: Active
Activity [17]: Dose-dependent effect
Activity [18]: Active
fold change (FC) [19]: 2
Activity [20]: Active
Activity [21]: Active
Activity [22]: 76%
Activity [23]: 40%
IC50 [24]: 1 µM
Activity [25]: 76%
Activity [26]: 45%
Activity [27]: Active
Activity [28]: Dose-dependent effect
